Measurements published in article PMC9583317 (ACS Omega, 2022).
Numbered stars: 1 amine (or outer) side, 2 acyl side, 3 side chain; on linkers, the order of the positions; unused ones are H or OH. Square brackets hold non-standard residues; d marks the D form. Peptide text beside a SMILES is read from it. X1 = O=C(C(=Cc1ccccc1)N[*:1])[*:2]

Columns and labels:
Proteinase K = Proteinase K (Parengyodontium album, UniProt P06873); test: Proteolytic stability with proteinase K; assay type: in vitro ADME; conditions: 6 h, room temperature
Chain of Proteinase K (P06873 106-384): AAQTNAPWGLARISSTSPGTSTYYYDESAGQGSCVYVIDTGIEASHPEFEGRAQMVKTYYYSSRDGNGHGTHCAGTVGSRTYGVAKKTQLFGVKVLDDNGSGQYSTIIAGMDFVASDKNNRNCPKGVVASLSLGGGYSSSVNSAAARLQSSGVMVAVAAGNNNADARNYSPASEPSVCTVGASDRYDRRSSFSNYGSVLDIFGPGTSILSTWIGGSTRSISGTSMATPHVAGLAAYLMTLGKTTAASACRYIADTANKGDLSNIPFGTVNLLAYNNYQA
In short: (§1)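 Self-assembled peptide nanoparticles were exposed to proteinase K or trypsin for 6 h at room temperature with constant low-rpm stirring. Degradation was assessed by reverse-phase HPLC on a C-18 column. Morphological change of enzyme-treated particles was imaged by TEM.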

trypsin = test: Proteolytic stability with trypsin; assay type: in vitro ADME; conditions: 6 h, room temperature
In short: as §1

Red blood cells (RBCs) = test: In vitro hemolysis; assay type: cell-based; conditions: human RBC suspension, 39 to 773 μM, 37 °C, 3 h, absorbance 540 nm
In short: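 Human blood collected in 10% citrate-phosphate-dextrose. RBCs pelleted at 1500g, 10 min, 25 °C, and washed 3–5 times in PBS. A 10% (v/v) packed-RBC suspension was mixed 1:1 with peptide nanoparticles (39–773 μM) or the siRNA nanocomplex (70–280 nM). Incubated 3 h at 37 °C, then re-spun. Released hemoglobin read in supernatant at 540 nm. PBS and 0.2% Triton X-100 served as controls.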

[1] = ref [31]; cited from earlier work

N=C(N)NCCC[C@H](NC(=O)C(=Cc1ccccc1)NC(=O)[C@@H](N)CCCNC(=N)N)C(=O)NCC(=O)N[C@@H](CC(=O)O)C(N)=O [RΔFRGD] (H-R[X1]RGD-NH2)
morphological change after proteinase K (TEM) (Proteinase K): no changes in morphological structures
stability to trypsin compared with natural analogue RFRGD (trypsin; RP-HPLC C-18, RFRGD NPs in PBS (Fig S2b)): significantly more stable
morphological change after trypsin (TEM) (trypsin; TEM): no changes in morphological structures
proteolytic stability to trypsin (RP-HPLC) (trypsin; constant stirring, RP-HPLC C-18): observable degradation
hemolysis (Red blood cells (RBCs)): less than 5%

arginine-α,β-dehydrophenylalanine [RΔF]
size of nanospheres [1]: 60–80 nm
